The source made the active and inactive calls.
Assays:
[1] = molecular target: T1, Fatty-acid amide hydrolase 1 (Rattus norvegicus, UniProt P97612); test: Inhibition of rat FAAH assessed as kinact/Ki ratio incubated for 30 min in presence of glutamate dehydrogenase by 384-well format microplate reader assay
T1 sequence (P97612 whole entry): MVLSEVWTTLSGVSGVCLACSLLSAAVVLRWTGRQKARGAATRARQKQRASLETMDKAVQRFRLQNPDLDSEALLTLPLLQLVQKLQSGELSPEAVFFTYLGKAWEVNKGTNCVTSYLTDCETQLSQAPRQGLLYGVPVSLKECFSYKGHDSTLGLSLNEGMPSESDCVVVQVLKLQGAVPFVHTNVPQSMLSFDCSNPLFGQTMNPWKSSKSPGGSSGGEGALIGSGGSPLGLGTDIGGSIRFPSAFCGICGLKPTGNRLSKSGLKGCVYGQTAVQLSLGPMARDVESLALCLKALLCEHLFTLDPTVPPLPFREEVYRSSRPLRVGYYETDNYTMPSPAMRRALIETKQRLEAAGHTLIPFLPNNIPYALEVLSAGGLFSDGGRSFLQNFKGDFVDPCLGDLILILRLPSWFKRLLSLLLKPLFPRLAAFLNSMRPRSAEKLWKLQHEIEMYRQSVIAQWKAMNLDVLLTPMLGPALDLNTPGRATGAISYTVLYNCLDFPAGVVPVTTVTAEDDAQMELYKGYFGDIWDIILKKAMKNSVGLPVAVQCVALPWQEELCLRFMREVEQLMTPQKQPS

[2] = Oral bioavailability in dog; assay type: ADME, organism-based, Canis lupus familiaris; conditions: in vivo
Rattus norvegicus [3] = test: Antihyperalgesic activity in CFA induced Sprague-Dawley rat assessed as complete reduction of mechanical allodynia at 3 mg/kg, po in presence of CB1 antagonist SR141716 and CB2 antagonist SR144528 by von frey test; assay type: functional, organism-based
Procedure, shortened: (§1)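 Male Sprague-Dawley rats (200–250 g) given 150 μl CFA (1 mg/ml in mineral oil) intraplantar in the hind paw. Mechanical paw withdrawal thresholds read with Von Frey hairs on day 5 postinjection. Dosed orally as nanocrystalline suspension in 2% polyvinylpyrrolidone/0.15% SDS in water, 10 ml/kg. PWTs taken 4 h postdose for dose-response, or at 1, 2, 4, 8, 24 h for time course.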

[4] = molecular target: T2, Fatty-acid amide hydrolase 1 (Homo sapiens) (UniProt O00519); test: Inhibition of FAAH in human brain at 100 uM in presence of FP-rhodamine by competitive activity-based protein profiling method; assay type: tissue-based
T2 sequence (whole entry): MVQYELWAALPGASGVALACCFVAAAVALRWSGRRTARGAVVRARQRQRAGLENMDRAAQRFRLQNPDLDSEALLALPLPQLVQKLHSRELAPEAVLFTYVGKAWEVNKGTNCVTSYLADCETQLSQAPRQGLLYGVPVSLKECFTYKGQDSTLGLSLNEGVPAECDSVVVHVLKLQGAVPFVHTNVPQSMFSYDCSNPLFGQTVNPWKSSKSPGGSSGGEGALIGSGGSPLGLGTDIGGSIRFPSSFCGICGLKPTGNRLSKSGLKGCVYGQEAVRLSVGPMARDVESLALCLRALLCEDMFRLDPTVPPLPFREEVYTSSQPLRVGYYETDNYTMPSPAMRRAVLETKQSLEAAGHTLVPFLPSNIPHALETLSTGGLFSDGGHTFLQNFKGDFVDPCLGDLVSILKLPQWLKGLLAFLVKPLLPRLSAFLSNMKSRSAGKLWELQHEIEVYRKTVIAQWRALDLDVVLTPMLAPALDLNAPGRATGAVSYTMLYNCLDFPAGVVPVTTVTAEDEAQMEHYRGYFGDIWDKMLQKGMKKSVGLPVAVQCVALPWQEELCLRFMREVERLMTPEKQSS
Procedure, shortened: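 Competitive ABPP on human and mouse brain, liver and heart proteomes (membrane and soluble fractions), exposed to compound at 10 or 100 μM or to DMSO. Serine hydrolases were then labeled with FP-rhodamine. Gels were read by fluorescence scanning, and loss of band labeling (FAAH or other hydrolases by kDa) was judged.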

Mus musculus = test: Antinociceptive activity in C57BL6/J mouse assessed as increased tail withdrawal latency at 1 to 10 mg/kg, po administered for 4 hrs; assay type: functional, organism-based; conditions: dose 1-10 mg/kg
Procedure, shortened: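 Male C57BL/6J mice, 7 weeks old, n = 8/group, dosed orally at 1 or 10 mg/kg in PEG 300 (4 ml/kg). Tetrad tested 4 h postdose: locomotor activity, tail-immersion thermal nociception, catalepsy (assessed 60 s), body temperature. Means ± S.E.M. versus vehicle.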

[5] = Ratio of drug concentration in CFA induced Sprague-Dawley rat brain to plasma at 0.1 to 10 mg/kg, po by LC/MS analysis; assay type: ADME, organism-based; conditions: brain and plasma, dose 0.1-10 mg/kg
Procedure, shortened: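 Male Sprague-Dawley rats (200–250 g) received 150 μl CFA (1 mg/ml suspension in mineral oil) into the plantar hind paw. On day 5 they were dosed orally at 0.003–10 mg/kg as a nanocrystalline suspension in 2% polyvinylpyrrolidone/0.15% SDS in H₂O at 10 ml/kg. Drug levels were measured in brain tissue and plasma in the dose-response study, where PWTs were read at 4 h post-dose.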

Rattus norvegicus [6] = test: Antihyperalgesic activity in CFA induced Sprague-Dawley rat assessed as inhibition of mechanical allodynia at 0.1 mg/kg, po measured for 4 hrs by von frey test; assay type: functional, organism-based; procedure, shortened: as §1
Rattus norvegicus [7] = test: Antihyperalgesic activity in CFA induced Sprague-Dawley rat assessed as inhibition of mechanical allodynia at 0.003 to 10 mg/kg, po measured for 4 hrs by von frey test; assay type: functional, organism-based; conditions: dose 0.003-10 mg/kg; procedure, shortened: as §1
Rattus norvegicus [8] = test: Antihyperalgesic activity in MIA induced Sprague-Dawley rat assessed as reduction in mechanical allodynia at 3 mg/kg, po administered for 1 day and measured after 2 to 4 hrs; assay type: functional, organism-based
Procedure, shortened: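 Male Sprague-Dawley rats (220–270 g), isoflurane-anesthetized, given 2 mg MIA in 0.9% saline (50 μl) intra-articular into the knee. From day 14, oral dosing at 10 ml/kg once daily for 3 days in 4% 2-hydroxypropyl-β-cyclodextrin/1% ethanol in 0.01 M HCl. Celecoxib 30 mg/kg in 0.5% methylcellulose twice daily. Joint compression threshold by digital Randall-Selitto at 2 and 4 h postdose on days 1 and 3; n = 10/group.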

[9] = molecular target: T3, Fatty-acid amide hydrolase 1 (Homo sapiens, UniProt O00519); test: Inhibition of human FAAH assessed as kinact/Ki ratio incubated for 30 min in presence of glutamate dehydrogenase by 384-well format microplate reader assay
T3 sequence (O00519 whole entry): T2 sequence (whole entry)

[10] = molecular target: T4, Fatty-acid amide hydrolase 1 (Rattus norvegicus) (UniProt P97612); test: In vivo inhibition of FAAH in CFA induced Sprague-Dawley rat WBC at 0.1 to 10 mg/kg, po relative to control; assay type: functional, organism-based; conditions: dose 0.1-10 mg/kg
T4 sequence (whole entry): T1 sequence (P97612 whole entry)
Procedure, shortened: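 Brain and blood leukocyte membrane fractions from CFA rats after oral dosing. FAAH activity measured with 3H-labeled AEA substrate, quantifying released 3H-ethanolamine; n = 3 rats/group. Time course sampled at 1, 2, 4, 8, 24 h after 1 mg/kg.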

Rattus norvegicus [11] = test: Antihyperalgesic activity in CFA induced Sprague-Dawley rat assessed as inhibition of mechanical allodynia at 1 mg/kg, po measured for 1 to 24 hrs by von frey test; assay type: functional, organism-based; conditions: time 1-24 hrs; procedure, shortened: as §1

IC50 [1]: 11.1 nM
bioavailability [2]: 58%
inhibition [4]: Active
Kp [5]: 1.3
IC50 [9]: 10.7 nM
inhibition [10]: 98%
Structure (SMILES): O=C(Nc1cccnn1)N1CCC(=Cc2cccc(Oc3ccc(C(F)(F)F)cn3)c2)CC1
Activity (Rattus norvegicus [3]): Active
Activity (Mus musculus): Toxic
Activity (Rattus norvegicus [6]): Active
Activity (Rattus norvegicus [7]): Active
Activity (Rattus norvegicus [8]): Active
Activity (Rattus norvegicus [11]): Active

From ChEMBL document CHEMBL5653606 (J Pharmacol Exp Ther, 2011)
